# pIC50: −log10 of the molar value.
# Experiments:
# [1] = Inhibition of Staphylococcus aureus methionyl-tRNA synthetase assessed as decrease in [35S]methionyl-tRNA generation
# Staphylococcus aureus [2] = test: Antibacterial activity against Staphylococcus aureus ATCC 25923 after 16 hrs at 36 degC by microdilution method; format: functional; conditions: ATCC 25923, 16 h
# In short: (§1)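 Broth microdilution in Mueller-Hinton broth, following NCCLS/CLSI. Stock solutions were serially diluted 2-fold to the final test concentrations. The MIC was the lowest concentration that prevented visible growth after incubation at 36 °C. Mupirocin and amoxicillin were reference antibiotics run by the same method.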
# Staphylococcus aureus [3] = test: Antibacterial activity against Staphylococcus aureus ATCC 6538P after 16 hrs at 36 degC by microdilution method; format: functional; in short: as §1
# Staphylococcus aureus [4] = test: Antibacterial activity against Staphylococcus aureus ATCC 10537 after 16 hrs at 36 degC by microdilution method; format: functional; conditions: ATCC 10537, 16 h; in short: as §1
# Staphylococcus aureus [5] = test: Antibacterial activity against Staphylococcus aureus GIORGIO after 16 hrs at 36 degC by microdilution method; format: functional; in short: as §1
# Staphylococcus aureus [6] = test: Antibacterial activity against Staphylococcus aureus Smith after 16 hrs at 36 degC by microdilution method; format: functional; in short: as §1
# Staphylococcus aureus [7] = test: Antibacterial activity against Staphylococcus aureus SP-N2 after 16 hrs at 36 degC by microdilution method; format: functional
# In short: (§2)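 Broth microdilution per CLSI in Mueller-Hinton broth for staphylococci. Stock solutions were diluted in a 2-fold serial series to final test concentrations. The MIC was read as the lowest concentration that prevented visible bacterial growth after incubation at 36 °C. Mupirocin and amoxicillin were run by the same method as references.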
# [8] = test system: Staphylococcus epidermidis; test: Antibacterial activity against Staphylococcus epidermidis ATCC 12228 after 16 hrs at 36 degC by microdilution method; format: functional; conditions: ATCC 12228, 16 h; in short: as §1
# Enterococcus faecium = test: Antibacterial activity against Enterococcus faecium ATCC 10541 after 16 hrs at 36 degC by microdilution method; format: functional; conditions: ATCC 10541, 16 h
# In short: (§3)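 Broth microdilution in Brain Heart Infusion broth, following NCCLS/CLSI. Test compounds were serially diluted 2-fold from stock. The MIC was the lowest concentration with no visible bacterial growth after incubation at 36 °C. Mupirocin and amoxicillin were tested the same way as references.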
# Enterococcus faecalis [9] = test: Antibacterial activity against Enterococcus faecalis ATCC 19433 after 16 hrs at 36 degC by microdilution method; format: functional; conditions: ATCC 19433, 16 h; in short: as §3
# Enterococcus faecalis [10] = test: Antibacterial activity against Enterococcus faecalis ATCC 29212 after 16 hrs at 36 degC by microdilution method; format: functional; conditions: ATCC 29212, 16 h; in short: as §3
# Staphylococcus aureus [11] = test: Antibacterial activity against methicillin-resistant Staphylococcus aureus KS2007-6 after 16 hrs at 36 degC by microdilution method; format: functional; in short: as §2
SMILES,pIC50 [1],MIC (Staphylococcus aureus [2]),MIC (Staphylococcus aureus [3]),MIC (Staphylococcus aureus [4]),MIC (Staphylococcus aureus [5]),MIC (Staphylococcus aureus [6]),MIC (Staphylococcus aureus [7]),MIC [8],MIC (Enterococcus faecium),MIC (Enterococcus faecalis [9]),MIC (Enterococcus faecalis [10]),MIC (Staphylococcus aureus [11])
CN(C)C(CNc1cc(=O)c2ccccc2[nH]1)CN(Cc1ccc(Cl)c(Cl)c1)Cc1ccc(Cl)c(Cl)c1 (stereo not given),6.88,> 64 µg/mL,> 64 µg/mL,> 64 µg/mL,> 64 µg/mL,> 64 µg/mL,> 64 µg/mL,> 64 µg/mL,> 64 µg/mL,> 64 µg/mL,> 64 µg/mL,–
CC(C)(C)OC(=O)NC(CNCc1ccc(Cl)c(Cl)c1)CNc1cc(=O)c2ccccc2[nH]1 (stereo not given),6.99,32 µg/mL,32 µg/mL,32 µg/mL,32 µg/mL,32 µg/mL,32 µg/mL,32 µg/mL,8 µg/mL,32 µg/mL,32 µg/mL,32 µg/mL
CN(C)C(CNCc1ccc(Cl)c(Cl)c1)CNc1cc(=O)c2ccccc2[nH]1 (stereo not given),7.40,> 64 µg/mL,> 64 µg/mL,64 µg/mL,> 64 µg/mL,64 µg/mL,64 µg/mL,32 µg/mL,8 µg/mL,16 µg/mL,16 µg/mL,64 µg/mL
O=c1cc(NCC(CNCc2ccc(Cl)c(Cl)c2)OCc2ccccc2)[nH]c2ccccc12 (stereo not given),7.61,4 µg/mL,4 µg/mL,4 µg/mL,4 µg/mL,4 µg/mL,4 µg/mL,2 µg/mL,0.5 µg/mL,2 µg/mL,2 µg/mL,2 µg/mL
O=c1cc(NCCCNCc2ccc(Cl)c(Cl)c2)[nH]c2ccccc12,8.47,16 µg/mL,4 µg/mL,16 µg/mL,32 µg/mL,16 µg/mL,8 µg/mL,8 µg/mL,0.5 µg/mL,2 µg/mL,2 µg/mL,8 µg/mL
CC1(C)S[C@@H]2[C@H](NC(=O)[C@H](N)c3ccc(O)cc3)C(=O)N2[C@H]1C(=O)O [AMOXICILLIN],–,0.25 µg/mL,0.125 µg/mL,0.125 µg/mL,0.125 µg/mL,0.125 µg/mL,0.25 µg/mL,0.125 µg/mL,8 µg/mL,64 µg/mL,64 µg/mL,0.25 µg/mL
C/C(=C\C(=O)OCCCCCCCCC(=O)O)C[C@@H]1OC[C@H](C[C@@H]2O[C@H]2[C@@H](C)[C@H](C)O)[C@@H](O)[C@H]1O [MUPIROCIN],–,0.25 µg/mL,0.5 µg/mL,0.25 µg/mL,0.25 µg/mL,0.25 µg/mL,> 64 µg/mL,2 µg/mL,1 µg/mL,1 µg/mL,2 µg/mL,–

# Reference: ChEMBL document CHEMBL1152839, “2-[2-Substituted-3-(3,4-dichlorobenzylamino)propylamino]-1H-quinolin-4-ones as Staphylococcus aureus methionyl-tRNA synthetase inhibitors” (Eur J Med Chem, 2009)
